# ChEMBL document CHEMBL4177766, “Targeting a Subpocket in Trypanosoma brucei Phosphodiesterase B1 (TbrPDEB1) Enables the Structure-Based Discovery of Selective Inhibitors with Trypanocidal Activity” (J Med Chem, 2018)
# Active and inactive are the calls of the source. The calls are words filed in the database; no cut-off is given here.
# What was measured:
# [1] = molecular target: T1, Class 1 phosphodiesterase PDEB1 (Trypanosoma brucei) (UniProt Q8WQX9); test: Inhibition of PDEB1 in bloodstream form of Trypanosoma brucei Lister 427 assessed as increase in intracellular cAMP levels at 0.3 uM after 5 hrs by ELISA; format: cell-based
# T1 sequence (whole entry): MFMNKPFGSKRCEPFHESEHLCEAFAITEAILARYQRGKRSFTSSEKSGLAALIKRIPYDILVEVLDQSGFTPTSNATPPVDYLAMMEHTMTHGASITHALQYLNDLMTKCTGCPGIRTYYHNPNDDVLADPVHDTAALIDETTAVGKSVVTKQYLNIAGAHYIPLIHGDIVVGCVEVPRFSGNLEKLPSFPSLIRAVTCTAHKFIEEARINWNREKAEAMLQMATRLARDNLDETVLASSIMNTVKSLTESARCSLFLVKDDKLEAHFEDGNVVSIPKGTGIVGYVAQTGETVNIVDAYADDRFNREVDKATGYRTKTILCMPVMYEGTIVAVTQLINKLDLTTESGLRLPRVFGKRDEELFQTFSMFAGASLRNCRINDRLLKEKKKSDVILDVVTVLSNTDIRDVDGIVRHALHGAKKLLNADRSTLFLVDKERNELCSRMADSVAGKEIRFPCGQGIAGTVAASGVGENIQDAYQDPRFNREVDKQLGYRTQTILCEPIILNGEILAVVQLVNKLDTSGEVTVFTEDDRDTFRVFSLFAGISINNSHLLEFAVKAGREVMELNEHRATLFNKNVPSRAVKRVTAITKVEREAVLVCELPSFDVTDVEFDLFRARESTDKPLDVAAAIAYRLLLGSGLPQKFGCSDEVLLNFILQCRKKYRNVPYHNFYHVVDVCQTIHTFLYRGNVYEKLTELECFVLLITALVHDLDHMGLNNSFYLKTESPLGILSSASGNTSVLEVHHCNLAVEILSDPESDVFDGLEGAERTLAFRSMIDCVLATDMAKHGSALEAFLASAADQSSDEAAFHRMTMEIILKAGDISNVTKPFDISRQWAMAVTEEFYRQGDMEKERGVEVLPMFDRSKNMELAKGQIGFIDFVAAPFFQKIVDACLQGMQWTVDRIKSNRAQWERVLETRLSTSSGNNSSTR
# Summary of the method: (§1)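 Log-phase bloodstream forms in HMI-9/FBS at 2 × 10^6 cells/mL, 6 mL subcultures; test drug 0.1–10 μM, reference inhibitor 0.3 μM, pentamidine 0.025 μM or no drug; 5 h at 37 °C, 5% CO2. 5 × 10^6 cells pelleted, lysed 20 min on ice in 0.1 M HCl, supernatant frozen for cAMP. Duplicates; mean of four determinations ± SEM; Student's t-test.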
# [2] = molecular target: 3',5'-cyclic-AMP phosphodiesterase 4B (Homo sapiens, UniProt Q07343); test: Inhibition of full length recombinant human PDE4B1 expressed in Sf21 insect cells using cAMP as substrate by scintillation proximity assay
# [3] = molecular target: T2, Class 1 phosphodiesterase PDEB1 (Trypanosoma brucei, UniProt Q8WQX9); test: Inhibition of full length Trypanosoma brucei PDEB1 expressed in Sf21 insect cells using cAMP as substrate by scintillation proximity assay
# T2 sequence (Q8WQX9 whole entry): T1 sequence (whole entry)
# Summary of the method: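 Enzyme amount set so that under 20% of substrate was consumed. Ki reported as mean ± SD of at least two independent experiments.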
# [4] = molecular target: T1, Class 1 phosphodiesterase PDEB1 (Trypanosoma brucei); test: Inhibition of PDEB1 in bloodstream form of Trypanosoma brucei Lister 427 assessed as increase in intracellular cAMP levels at 0.025 uM after 5 hrs by ELISA; format: cell-based; summary of the method: as §1
# [5] = Selectivity ratio of Ki for full length recombinant human PDE4B1 to Ki for full length Trypanosoma brucei PDEB1
# Trypanosoma brucei [6] = test: Antitrypanosomal activity against trypomastigote form of Trypanosoma brucei Squib 427 assessed as parasite growth inhibition after 72 hrs by resazurin assay; format: functional, organism-based; conditions: Squib 427, 72 h
# Summary of the method: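 Suramin-sensitive Squib-427 bloodstream trypomastigotes grown in HMI-9 + 10% FCS at 37 °C, 5% CO2. About 1.5 × 10^4 parasites per well exposed to five concentrations (64, 16, 4, 1, 0.25 μM), DMSO ≤0.5% final. After 72 h, resazurin added and absorbance read at 540 nm 4 h later, expressed as % of blank controls. Suramin reference; IC50 from triplicate experiments, mean ± SD.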
# MRC5 = test: Cytotoxicity against human MRC5 cells assessed as decrease in cell viability after 72 hrs by resazurin assay; format: cell-based; conditions: mrc5, 72 h
# Trypanosoma brucei [7] = test: Antitrypanosomal activity against bloodstream form of Trypanosoma brucei Lister 427 assessed as appearance of misshapen cells at 10 uM after 24 hrs by DAPI staining-based fluorescence microscopic method; format: functional, organism-based
# Summary of the method: (§2)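 Bloodstream-form trypanosomes seeded at 2 × 10^5 cells/mL with 10 μM drug; samples taken at 0, 6, 12 and 24 h, pelleted at 4 °C, washed in PBS pH 7.4, air-dried on slides, fixed 15 min in 4% formaldehyde/PBS, mounted with DAPI. Nuclei, kinetoplasts, cell division and morphology were scored by brightfield and fluorescence microscopy.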
# Trypanosoma brucei [8] = test: Antitrypanosomal activity against bloodstream form of Trypanosoma brucei Lister 427 assessed as defect in cytokinesis at 10 uM after 6 hrs by DAPI staining-based fluorescence microscopic method; format: functional, organism-based; summary of the method: as §2
# [9] = molecular target: T1, Class 1 phosphodiesterase PDEB1 (Trypanosoma brucei); test: Inhibition of PDEB1 in bloodstream form of Trypanosoma brucei Lister 427 assessed as increase in intracellular cAMP levels after 5 hrs by ELISA; format: cell-based; summary of the method: as §1
# Trypanosoma brucei [10] = test: Antitrypanosomal activity against bloodstream form of Trypanosoma brucei Lister 427 assessed as appearance of rounded cells with multiple flagella at 10 uM after 12 hrs by DAPI staining-based fluorescence microscopic method; format: functional, organism-based; summary of the method: as §2
# Sequence of 3',5'-cyclic-AMP phosphodiesterase 4B (Q07343 whole entry): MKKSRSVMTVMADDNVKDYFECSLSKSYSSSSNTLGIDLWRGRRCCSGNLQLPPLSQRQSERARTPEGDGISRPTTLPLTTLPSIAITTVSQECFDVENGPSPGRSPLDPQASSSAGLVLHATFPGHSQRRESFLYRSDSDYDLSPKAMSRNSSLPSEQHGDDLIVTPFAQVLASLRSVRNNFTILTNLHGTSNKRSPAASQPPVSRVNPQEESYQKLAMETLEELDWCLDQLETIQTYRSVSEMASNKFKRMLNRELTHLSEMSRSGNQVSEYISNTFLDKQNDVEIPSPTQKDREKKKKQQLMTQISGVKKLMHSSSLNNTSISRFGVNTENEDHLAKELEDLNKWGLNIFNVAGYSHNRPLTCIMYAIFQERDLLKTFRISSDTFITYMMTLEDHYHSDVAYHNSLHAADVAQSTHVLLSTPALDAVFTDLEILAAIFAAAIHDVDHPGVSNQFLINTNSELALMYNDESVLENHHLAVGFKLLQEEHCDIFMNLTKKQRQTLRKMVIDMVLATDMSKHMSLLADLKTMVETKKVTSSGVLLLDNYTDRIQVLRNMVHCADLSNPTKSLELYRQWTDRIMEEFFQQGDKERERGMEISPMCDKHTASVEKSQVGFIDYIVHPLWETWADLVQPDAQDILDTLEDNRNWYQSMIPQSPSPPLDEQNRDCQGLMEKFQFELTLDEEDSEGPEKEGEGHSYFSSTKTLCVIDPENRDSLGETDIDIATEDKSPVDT
SMILES,Ki [2],Ki [3],Ratio Ki [5],other results
COc1ccc(C2=NN(C3CCCCCC3)C(=O)[C@@H]3CC=CC[C@H]23)cc1OCCCCOc1ccc(-c2nnn[nH]2)cc1,0.000631 µM,,,inhibition [1]: Active
COc1ccc(C2=NN(C3CCCCCC3)C(=O)[C@H]3CC=CC[C@@H]23)cc1-c1ccc(C(=O)NCC(N)=O)cc1,50.1 µM,3.98 µM,,
N=C(N)c1ccc(OCCCCCOc2ccc(C(=N)N)cc2)cc1,,,,inhibition [4]: inactive
COc1ccc(C2=NN(C(C)C)C(=O)[C@@H]3CC=CC[C@H]23)cc1-c1ccc(C(=O)N2CCC[C@@H]2C(N)=O)cc1 (racemic),,,18,
COc1ccc(C2=NN(C(C)C)C(=O)[C@@H]3CC=CC[C@H]23)cc1-c1ccc(C(=O)N2CC[C@@H](O)C2)cc1 (racemic),,,15,
COc1ccc(C2=NN(C3CCCCCC3)C(=O)[C@@H]3CC=CC[C@H]23)cc1-c1ccc(C(=O)N2CCC[C@@H]2C(N)=O)cc1 (racemic),,,13,
COc1ccc(C2=NN(C3CCCCCC3)C(=O)[C@@H]3CC=CC[C@H]23)cc1-c1ccc(C(=O)N2CC[C@@H](O)C2)cc1 (racemic),,,9,
COc1ccc(C2=NN(C3CCCCCC3)C(=O)[C@@H]3CC=CC[C@H]23)cc1-c1ccc(C#N)cc1 (relative stereo),0.0316 µM,0.501 µM,0.1,
COc1ccc(C2=NN(C3CCCCCC3)C(=O)[C@@H]3CC=CC[C@H]23)cc1-c1ccc(C(N)=O)cc1 (relative stereo),0.158 µM,0.158 µM,1,
COc1ccc(C2=NN(C3CCCCCC3)C(=O)[C@@H]3CC=CC[C@H]23)cc1-c1cccc(C(=O)O)c1 (relative stereo),12.6 µM,7.94 µM,2,
COc1ccc(C2=NN(C3CCCCCC3)C(=O)[C@@H]3CC=CC[C@H]23)cc1-c1ccc(C(=O)NCC(=O)NCCO)cc1 (relative stereo),3.16 µM,0.398 µM,7,
COc1ccc(C2=NN(C(C)C)C(=O)[C@@H]3CC=CC[C@H]23)cc1-c1ccc(C(=O)NCC(N)=O)cc1 (relative stereo),2 µM,0.1 µM,,IC50 (Trypanosoma brucei [6]; read-out: IC50): 6.7 µM; CC50 (MRC5): 35 µM
COc1ccc(C2=NN(C3CCCCCC3)C(=O)[C@@H]3CC=CC[C@H]23)cc1-c1ccc(C(=O)O)cc1 (relative stereo),7.94 µM,1.58 µM,5,
COc1ccc(C2=NN(C3CCCCCC3)C(=O)[C@@H]3CC=CC[C@H]23)cc1-c1ccc(C(=O)N(C)CC(N)=O)cc1 (relative stereo),2.51 µM,0.398 µM,7,
COc1ccc(C2=NN(C3CCCCCC3)C(=O)[C@@H]3CC=CC[C@H]23)cc1-c1ccc(C(=O)NCCC(N)=O)cc1 (relative stereo),1 µM,0.501 µM,2,
COCCNC(=O)CNC(=O)c1ccc(-c2cc(C3=NN(C4CCCCCC4)C(=O)[C@@H]4CC=CC[C@H]34)ccc2OC)cc1 (relative stereo),3.98 µM,0.501 µM,8,
COc1ccc(C2=NN(C3CCCCCC3)C(=O)[C@@H]3CC=CC[C@H]23)cc1-c1ccc(C(=O)NCC(N)=O)cc1 (relative stereo),,,,Activity (Trypanosoma brucei [7]): Active; Activity (Trypanosoma brucei [8]): Active; IC50 (Trypanosoma brucei [6]; read-out: IC50): 5.5 µM; CC50 (MRC5): 36 µM; inhibition [9]: Dose-dependent effect; Activity (Trypanosoma brucei [10]): Active
COc1ccc(C2=NN(C3CCCCCC3)C(=O)[C@@H]3CC=CC[C@H]23)cc1-c1ccc(C(=O)NCC(=O)NC(C)C)cc1 (relative stereo),6.31 µM,2 µM,4,
COc1ccc(C2=NN(C3CCCCCC3)C(=O)[C@@H]3CC=CC[C@H]23)cc1-c1ccc(C(=O)NCCNC(C)=O)cc1 (relative stereo),3.98 µM,0.794 µM,5,
COCCNC(=O)c1ccc(-c2cc(C3=NN(C4CCCCCC4)C(=O)[C@@H]4CC=CC[C@H]34)ccc2OC)cc1 (relative stereo),2 µM,0.316 µM,7,
CNC(=O)CNC(=O)c1ccc(-c2cc(C3=NN(C4CCCCCC4)C(=O)[C@@H]4CC=CC[C@H]34)ccc2OC)cc1 (relative stereo),2.51 µM,0.398 µM,6,
COc1ccc(C2=NN(C3CCCCCC3)C(=O)[C@@H]3CC=CC[C@H]23)cc1-c1ccc(C(=O)NCC(=O)N(C)C)cc1 (relative stereo),3.16 µM,0.794 µM,4,
COc1ccc(C2=NN(C3CCCCCC3)C(=O)[C@@H]3CC=CC[C@H]23)cc1-c1ccc(C(=O)N2CC(=O)N(C)C2)cc1 (relative stereo),,,1.4,
COc1ccc(C2=NN(C3CCCCCC3)C(=O)[C@@H]3CC=CC[C@H]23)cc1-c1ccc(C(=O)N2CCC(=O)C2)cc1 (relative stereo),,,3,
COc1ccc(C2=NN(C3CCCCCC3)C(=O)[C@@H]3CC=CC[C@H]23)cc1-c1ccc(C(=O)N2CNC(=O)C2)cc1 (relative stereo),,,1,
O=C(Nc1c(Cl)cncc1Cl)c1ccc(OC(F)F)c(OCC2CC2)c1 [ROFLUMILAST],,3.16 µM,,
Cc1ccc(C(=O)Nc2ccc(S(=O)(=O)O)c3cc(S(=O)(=O)O)cc(S(=O)(=O)O)c23)cc1NC(=O)c1cccc(NC(=O)Nc2cccc(C(=O)Nc3cc(C(=O)Nc4ccc(S(=O)(=O)O)c5cc(S(=O)(=O)O)cc(S(=O)(=O)O)c45)ccc3C)c2)c1 [SURAMIN],,,,IC50 (Trypanosoma brucei [6]; read-out: pIC50 (converted)): 0.0398 µM
